Values after ≈ are worked out from the molar mass of the structure shown.
Columns and labels:
Assay type in all cases: functional
[1] = system: Staphylococcus aureus; test: Antimicrobial activity against Staphylococcus aureus UFPEDA 01 at 300 ug/disk after 24 hrs by disk diffusion method; settings: UFPEDA 01, 24 h, read-out: IZ
How it was run: (§1)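 Preliminary screen by disk diffusion. Paper disks (6 mm) holding 300 µg of compound were placed on agar plates inoculated with a standardized microbial suspension. DMSO-only disks served as negative controls. A mean inhibition zone below 7 mm was scored as no sensitivity. Values are means, n = 3.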

[2] = system: Candida albicans; test: Antimicrobial activity against Candida albicans UFPEDA 1007 at 300 ug/disk after 48 hrs by disk diffusion method; settings: UFPEDA 1007, 48 h, read-out: IZ; how it was run: as §1
[3] = system: Micrococcus luteus; test: Antimicrobial activity against Micrococcus luteus UFPEDA 06 after 20 hrs by twofold serial dilution technique; settings: UFPEDA 06, 20 h
How it was run: (§2)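 MIC was determined by twofold serial dilution. Bacteria were tested in plates at 10⁵ CFU/plate and read after 20 h. C. albicans was tested in tubes at 10³ CFU/tube and read after 48 h. All incubations were at 35 °C. Medium plus DMSO served as the negative control.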

[4] = system: HEp-2; test: Cytotoxicity against human Hep2 cells at 2.5 ug/mL after 72 hrs by MTT assay; settings: HEp-2, 72 h, read-out: GI
How it was run: (§3)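 MTT antiproliferative assay. Cells were diluted to 10⁵ cells/mL in 96-well plates and preincubated for 24 h at 37 °C in humid 5% CO₂. Compounds or vincristine (reference) were then added. Formazan was dissolved and OD read at 540 nm, compared with medium-only control cells. Run in triplicate.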

[5] = system: Enterococcus faecalis; test: Antimicrobial activity against Enterococcus faecalis UFPEDA 138 at 300 ug/disk after 24 hrs by disk diffusion method; settings: UFPEDA 138, 24 h, read-out: IZ; how it was run: as §1
[6] = system: NCI-H292; test: Cytotoxicity against human NCI-H292 cells at 1.25 ug/mL after 72 hrs by MTT assay; settings: NCI-H292, 72 h, read-out: GI; how it was run: as §3
[7] = system: Staphylococcus; test: Antimicrobial activity against coagulase-negative Staphylococcus H.A.M. 278 isolate after 20 hrs by twofold serial dilution technique; settings: H.A.M. 278, 20 h; how it was run: as §2
[8] = system: NCI-H292; test: Cytotoxicity against human NCI-H292 cells at 2.5 ug/mL after 72 hrs by MTT assay; settings: NCI-H292, 72 h, read-out: GI; how it was run: as §3
[9] = system: Staphylococcus aureus; test: Antimicrobial activity against multidrug-resistant Staphylococcus aureus H.C. 20794 isolate after 20 hrs by twofold serial dilution technique; settings: H.C. 20794, 20 h
How it was run: (§4)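 Twofold serial dilution MIC in agar plates against Gram-positive strains and multidrug-resistant clinical isolates. Inoculum applied was 10⁵ CFU/plate. Plates with culture medium plus DMSO served as negative control. MIC was read after incubation at 35 °C for 20 h.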

[10] = system: Enterococcus faecalis; test: Antimicrobial activity against multidrug-resistant Enterococcus faecalis H.C. 21944 isolate after 20 hrs by twofold serial dilution technique; settings: H.C. 21944, 20 h; how it was run: as §4
[11] = system: Staphylococcus aureus; test: Antimicrobial activity against multidrug-resistant Staphylococcus aureus H.C. 20489 isolate after 20 hrs by twofold serial dilution technique; settings: H.C. 20489, 20 h; how it was run: as §4
[12] = system: NCI-H292; test: Cytotoxicity against human NCI-H292 cells at 5 ug/mL after 72 hrs by MTT assay; settings: NCI-H292, 72 h, read-out: GI; how it was run: as §3
[13] = system: Staphylococcus aureus; test: Antimicrobial activity against multidrug-resistant Staphylococcus aureus H.C. 21036 isolate after 20 hrs by twofold serial dilution technique; settings: H.C. 21036, 20 h; how it was run: as §4
[14] = system: Pseudomonas aeruginosa; test: Antimicrobial activity against Pseudomonas aeruginosa UFPEDA 39 at 300 ug/disk after 24 hrs by disk diffusion method; settings: UFPEDA 39, 24 h, read-out: IZ; how it was run: as §1
[15] = system: HEp-2; test: Cytotoxicity against human Hep2 cells at 10 ug/mL after 72 hrs by MTT assay; settings: HEp-2, 72 h, read-out: GI; how it was run: as §3
[16] = system: Staphylococcus aureus; test: Antimicrobial activity against Staphylococcus aureus UFPEDA 01 after 20 hrs by twofold serial dilution technique; settings: UFPEDA 01, 20 h; how it was run: as §4
[17] = system: Enterococcus faecalis; test: Antimicrobial activity against multidrug-resistant Enterococcus faecalis H.C. 24708 isolate after 20 hrs by twofold serial dilution technique; settings: H.C. 24708, 20 h; how it was run: as §4
[18] = system: Serratia marcescens; test: Antimicrobial activity against Serratia marcescens UFPEDA 398 at 300 ug/disk after 24 hrs by disk diffusion method; settings: UFPEDA 398, 24 h, read-out: IZ; how it was run: as §1
[19] = system: Enterococcus faecalis; test: Antimicrobial activity against multidrug-resistant Enterococcus faecalis H.C. 21752 isolate after 20 hrs by twofold serial dilution technique; settings: H.C. 21752, 20 h; how it was run: as §4
[20] = system: Staphylococcus aureus; test: Antimicrobial activity against multidrug-resistant Staphylococcus aureus H.C. 20981 isolate after 20 hrs by twofold serial dilution technique; settings: H.C. 20981, 20 h; how it was run: as §4
[21] = system: HEp-2; test: Cytotoxicity against human Hep2 cells at 1.25 ug/mL after 72 hrs by MTT assay; settings: HEp-2, 72 h, read-out: GI; how it was run: as §3
[22] = system: Staphylococcus aureus; test: Antimicrobial activity against multidrug-resistant Staphylococcus aureus H.C. 20905 isolate after 20 hrs by twofold serial dilution technique; settings: H.C. 20905, 20 h; how it was run: as §4
[23] = system: Bacillus subtilis; test: Antimicrobial activity against Bacillus subtilis UFPEDA 16 at 300 ug/disk after 24 hrs by disk diffusion method; settings: UFPEDA 16, 24 h, read-out: IZ; how it was run: as §1
[24] = system: HEp-2; test: Cytotoxicity against human Hep2 cells at 5 ug/mL after 72 hrs by MTT assay; settings: HEp-2, 72 h, read-out: GI; how it was run: as §3
[25] = system: Micrococcus luteus; test: Antimicrobial activity against Micrococcus luteus UFPEDA 06 at 300 ug/disk after 24 hrs by disk diffusion method; settings: UFPEDA 06, 24 h, read-out: IZ; how it was run: as §1
[26] = system: Mycolicibacterium smegmatis; test: Antimicrobial activity against Mycobacterium smegmatis UFPEDA 71 at 300 ug/disk after 24 hrs by disk diffusion method; settings: UFPEDA 71, 24 h, read-out: IZ; how it was run: as §1
[27] = system: Staphylococcus aureus; test: Antimicrobial activity against multidrug-resistant Staphylococcus aureus H.C. 21141 isolate after 20 hrs by twofold serial dilution technique; settings: H.C. 21141, 20 h; how it was run: as §4
[28] = system: Enterococcus faecalis; test: Antimicrobial activity against Enterococcus faecalis UFPEDA 138 after 20 hrs by twofold serial dilution technique; settings: UFPEDA 138, 20 h; how it was run: as §2
[29] = system: NCI-H292; test: Cytotoxicity against human NCI-H292 cells at 10 ug/mL after 72 hrs by MTT assay; settings: NCI-H292, 72 h, read-out: GI; how it was run: as §3
[30] = system: Bacillus subtilis; test: Antimicrobial activity against Bacillus subtilis UFPEDA 16 after 20 hrs by twofold serial dilution technique; settings: UFPEDA 16, 20 h; how it was run: as §2
[31] = system: Escherichia coli; test: Antimicrobial activity against Escherichia coli UFPEDA 224 at 300 ug/disk after 24 hrs by disk diffusion method; settings: UFPEDA 224, 24 h, read-out: IZ; how it was run: as §1
[32] = system: Candida albicans; test: Antimicrobial activity against Candida albicans UFPEDA 1007 after 48 hrs by twofold serial dilution technique; settings: UFPEDA 1007, 48 h; how it was run: as §2
[33] = system: Mycolicibacterium smegmatis; test: Antimicrobial activity against Mycobacterium smegmatis UFPEDA 71 after 20 hrs by twofold serial dilution technique; settings: UFPEDA 71, 20 h; how it was run: as §2
[34] = system: Enterococcus faecalis; test: Antimicrobial activity against multidrug-resistant Enterococcus faecalis H.C. 24962 isolate after 20 hrs by twofold serial dilution technique; settings: H.C. 24962, 20 h; how it was run: as §4
[35] = system: Staphylococcus; test: Antimicrobial activity against coagulase-negative Staphylococcus H.A.M. 338 isolate after 20 hrs by twofold serial dilution technique; settings: H.A.M. 338, 20 h; how it was run: as §2

SMILES | zone of inhibition at 300 µg/disc [1] [mm] | zone of inhibition at 300 µg/disc [2] [mm] | MIC [3] [µg/mL] | inhibition of growth at 2.5 µg/mL [4] [%] | zone of inhibition at 300 µg/disc [5] [mm] | inhibition of growth at 1.25 µg/mL [6] [%] | MIC [7] [µg/mL] | inhibition of growth at 2.5 µg/mL [8] [%] | MIC [9] [µg/mL] | MIC [10] [µg/mL] | MIC [11] [µg/mL] | inhibition of growth at 5 µg/mL [12] [%] | MIC [13] [µg/mL] | zone of inhibition at 300 µg/disc [14] [mm] | inhibition of growth at 10 µg/mL [15] [%] | MIC [16] [µg/mL] | MIC [17] [µg/mL] | zone of inhibition at 300 µg/disc [18] [mm] | MIC [19] [µg/mL] | MIC [20] [µg/mL] | further results
O=C1NC(=S)/C(=C/c2ccc(F)cc2)S1 | 29 | 17 | 16 (≈ 66.9 µM) | -4.51 | 24 | 7.32 | 32 (≈ 134 µM) | 17.5 | 2 (≈ 8.36 µM) | 32 (≈ 134 µM) | 2 (≈ 8.36 µM) | 31.6 | 2 (≈ 8.36 µM) | < 7 | 30.1 | 4 (≈ 16.7 µM) | 16 (≈ 66.9 µM) | < 7 | 32 (≈ 134 µM) | 4 (≈ 16.7 µM) | inhibition of growth at 1.25 µg/mL [21]: -10.8%; MIC [22]: 2 µg/mL (≈ 8.36 µM); zone of inhibition at 300 µg/disc [23]: 26 mm; inhibition of growth at 5 µg/mL [24]: 20.6%; zone of inhibition at 300 µg/disc [25]: 29 mm; zone of inhibition at 300 µg/disc [26]: 25 mm; MIC [27]: 32 µg/mL (≈ 134 µM); MIC [28]: 32 µg/mL (≈ 134 µM); inhibition of growth at 10 µg/mL [29]: 38%; MIC [30]: 16 µg/mL (≈ 66.9 µM); zone of inhibition at 300 µg/disc [31]: < 7 mm; MIC [32]: 32 µg/mL (≈ 134 µM); MIC [33]: 16 µg/mL (≈ 66.9 µM); MIC [34]: 16 µg/mL (≈ 66.9 µM); MIC [35]: 32 µg/mL (≈ 134 µM)
O=C1NC(=S)/C(=C/c2cccc(F)c2)S1 | 28 | 16 | 16 (≈ 66.9 µM) | 7.03 | 22 | 2.1 | 16 (≈ 66.9 µM) | 3.43 | 2 (≈ 8.36 µM) | 8 (≈ 33.4 µM) | 2 (≈ 8.36 µM) | 13.1 | 2 (≈ 8.36 µM) | < 7 | 20.9 | 4 (≈ 16.7 µM) | 8 (≈ 33.4 µM) | < 7 | 16 (≈ 66.9 µM) | 2 (≈ 8.36 µM) | inhibition of growth at 1.25 µg/mL [21]: 0.84%; MIC [22]: 2 µg/mL (≈ 8.36 µM); zone of inhibition at 300 µg/disc [23]: 20 mm; inhibition of growth at 5 µg/mL [24]: 19.8%; zone of inhibition at 300 µg/disc [25]: 27 mm; zone of inhibition at 300 µg/disc [26]: 20 mm; MIC [27]: 16 µg/mL (≈ 66.9 µM); MIC [28]: 32 µg/mL (≈ 134 µM); inhibition of growth at 10 µg/mL [29]: 26.8%; MIC [30]: 16 µg/mL (≈ 66.9 µM); zone of inhibition at 300 µg/disc [31]: < 7 mm; MIC [32]: 64 µg/mL (≈ 267 µM); MIC [33]: 32 µg/mL (≈ 134 µM); MIC [34]: 8 µg/mL (≈ 33.4 µM); MIC [35]: 16 µg/mL (≈ 66.9 µM)

Source: ChEMBL document CHEMBL1158358, “Synthesis, antimicrobial and cytotoxic activities of some 5-arylidene-4-thioxo-thiazolidine-2-ones” (Eur J Med Chem, 2009)
